ChEMBL document CHEMBL1155876 (J Med Chem, 2008)

Assays:
[1] = biological target: T1, Aurora kinase A (Homo sapiens, UniProt O14965); assay: Inhibition of Aurora A
T1 sequence (O14965 whole entry): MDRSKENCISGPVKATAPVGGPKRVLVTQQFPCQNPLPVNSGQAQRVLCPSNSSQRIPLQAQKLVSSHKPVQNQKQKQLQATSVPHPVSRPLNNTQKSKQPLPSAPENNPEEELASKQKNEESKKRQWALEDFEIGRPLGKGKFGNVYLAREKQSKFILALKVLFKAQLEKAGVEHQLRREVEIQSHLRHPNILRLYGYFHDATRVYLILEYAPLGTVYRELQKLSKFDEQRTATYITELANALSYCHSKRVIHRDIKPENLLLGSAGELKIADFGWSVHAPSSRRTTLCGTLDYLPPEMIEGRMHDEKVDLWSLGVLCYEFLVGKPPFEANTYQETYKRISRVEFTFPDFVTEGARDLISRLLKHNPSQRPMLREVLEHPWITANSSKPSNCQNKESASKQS

[2] = biological target: T2, Aurora kinase B (Homo sapiens, UniProt Q96GD4); assay: Inhibition of Aurora B
[3] = Cmax in CD1 mouse at 30 mg/kg, po; assay type: ADME, organism-based; set-up: dose 30 mg/kg, route oral; settings: in vivo
[4] = AUClast in CD1 mouse at 30 mg/kg, po; assay type: ADME, organism-based; set-up: time 0 - last, dose 30 mg/kg, route oral; settings: plasma
[5] = system: HT-29; assay: Antiproliferative activity against human HT29 cells; assay type: functional, cell-based
Procedure, shortened: (§1)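 HCT116, HT29 or MCF7 cells were seeded on day 0 in 1:1 Ham's F12/DMEM-high glucose with 10% FBS and 2 mM L-glutamine, then kept overnight at 37 °C in 5% CO2. On day 1, inhibitor in DMSO, diluted 20-fold in serum- and glutamine-free medium, was added. Viability was read on day 4 as total ATP by CellTiter-Glo luminescence.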

[6] = system: MCF7; assay: Antiproliferative activity against human MCF7 cells; assay type: functional, cell-based; procedure, shortened: as §1
[7] = system: HCT-116; assay: Antiproliferative activity against human HCT116 cells
[8] = biological target: Serine/threonine-protein kinase Chk1 (Homo sapiens, UniProt O14757); assay: Inhibition of Chk1
[9] = biological target: T1, Aurora kinase A; assay: Inhibition of Aurora A in human HCT cells assessed as loss of autophosphorylation of Aurora A; assay type: cell-based
[10] = biological target: T2, Aurora kinase B; assay: Inhibition of Aurora B assessed as loss of phospho histone H3 in human […] cells; assay type: cell-based
[11] = biological target: T2, Aurora kinase B; assay: Inhibition of Aurora B assessed as loss of phospho histone H3 in human HCT cells; assay type: cell-based
[12] = biological target: Cyclin-dependent kinase 2 (Homo sapiens, UniProt P24941); assay: Inhibition of CDK2/CyclinA
[13] = biological target: Receptor-type tyrosine-protein kinase FLT3 (Homo sapiens, UniProt P36888); assay: Inhibition of Flt3
[14] = biological target: Glycogen synthase kinase-3 beta (Homo sapiens, UniProt P49841); assay: Inhibition of GSK3-beta
[15] = biological target: Vascular endothelial growth factor receptor 2 (Homo sapiens, UniProt P35968); assay: Inhibition of KDR
[16] = biological target: Proto-oncogene tyrosine-protein kinase Src (Homo sapiens, UniProt P12931); assay: Inhibition of Src
[17] = system: Mus musculus; assay: Toxicity in athymic mouse xenografted with human HCT116 cells assessed as loss of body weight at 10 mg/kg, po qd; assay type: organism-based, HCT-116; set-up: dose 10 mg/kg, route oral; settings: in vivo
Procedure, shortened: (§2)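 Female athymic nude mice, 5 × 10^6 HCT-116 cells injected subcutaneously in the right flank. At a mean tumor volume of ~150 mm3, mice were randomized to groups (N = 10). Oral QD dosing at 0, 1, 2.5, 5 or 10 mg/kg as a suspension in 20% HP-β-cyclodextrin (100 µL). Three mice per group were taken for PD after 2 days; the rest were dosed for 21 days. Body weight was followed, with euthanasia at 20% weight loss.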

[18] = system: Mus musculus; assay: Toxicity in athymic mouse xenografted with human HCT116 cells assessed as bone marrow depletion at 10 mg/kg, po qd; assay type: organism-based, HCT-116; set-up: dose 10 mg/kg, route oral; settings: in vivo; procedure, shortened: as §2
[19] = Clearance in CD1 mouse 1 mg/kg, iv; assay type: ADME, organism-based; set-up: dose 1 mg/kg, route intravenous; settings: in vivo
Procedure, shortened: (§3)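 A single 1 mg/kg iv dose was given. Vehicles: CD-1 mice (female, 3 per time point), 5% DMSO/5% Cremophor; SD rats (male, 3 per route), 80% PEG; beagles (male, 3 per route), 60% PEG. PK parameters were calculated from averaged serum levels (N = 3).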

[20] = system: Mus musculus; assay: Oral bioavailability in CD1 mouse 5 mg/kg; assay type: ADME, organism-based; settings: in vivo
Procedure, shortened: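 Female CD-1 mice, three per time point. Oral dose 5 mg/kg as a solution in 80% polyethylene glycol; iv reference dose 1 mg/kg as a solution in 5% DMSO, 5% Cremophor. PK parameters calculated from mean serum levels (N = 3).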

[21] = Clearance in Sprague-Dawley rat 1 mg/kg, iv; assay type: ADME, organism-based; set-up: dose 1 mg/kg, route intravenous; settings: in vivo; procedure, shortened: as §3
[22] = Oral bioavailability in Sprague-Dawley rat 5 mg/kg; assay type: ADME, organism-based; settings: in vivo
Procedure, shortened: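 Male Sprague-Dawley rats, three per route. Oral dose 5 mg/kg as a solution in 80% PEG; iv dose 1 mg/kg, also as an 80% PEG solution. PK parameters calculated from averaged serum levels (N = 3).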

[23] = Oral bioavailability in Beagle dog 5 mg/kg; assay type: ADME, organism-based, Canis lupus familiaris; settings: in vivo
Procedure, shortened: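 Three male beagles per route. Oral dose 5 mg/kg given as a solution in 80% PEG; iv comparator 1 mg/kg delivered in 60% PEG. Mean serum concentrations (N = 3) used to derive PK parameters.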

[24] = Clearance in Beagle dog 1 mg/kg, iv; assay type: ADME, organism-based, Canis lupus familiaris; set-up: dose 1 mg/kg, route intravenous; settings: in vivo; procedure, shortened: as §3
[25] = system: Mus musculus; assay: Toxicity in athymic mouse xenografted with human HCT116 cells assessed as gastrointestinal hypocellularity at 10 mg/kg, po qd; settings: in vivo

T2 sequence (Q96GD4 whole entry): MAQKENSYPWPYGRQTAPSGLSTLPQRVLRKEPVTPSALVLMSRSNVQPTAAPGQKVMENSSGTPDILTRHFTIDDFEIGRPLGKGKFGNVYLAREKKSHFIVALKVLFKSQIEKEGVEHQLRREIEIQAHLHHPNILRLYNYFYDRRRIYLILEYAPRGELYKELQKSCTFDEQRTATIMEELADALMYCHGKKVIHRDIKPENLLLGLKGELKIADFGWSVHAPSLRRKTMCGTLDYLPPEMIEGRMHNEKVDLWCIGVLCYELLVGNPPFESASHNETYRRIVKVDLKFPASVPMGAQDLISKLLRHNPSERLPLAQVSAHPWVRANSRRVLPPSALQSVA
Proto-oncogene tyrosine-protein kinase Src, sequence (P12931 2-536 limits assumed): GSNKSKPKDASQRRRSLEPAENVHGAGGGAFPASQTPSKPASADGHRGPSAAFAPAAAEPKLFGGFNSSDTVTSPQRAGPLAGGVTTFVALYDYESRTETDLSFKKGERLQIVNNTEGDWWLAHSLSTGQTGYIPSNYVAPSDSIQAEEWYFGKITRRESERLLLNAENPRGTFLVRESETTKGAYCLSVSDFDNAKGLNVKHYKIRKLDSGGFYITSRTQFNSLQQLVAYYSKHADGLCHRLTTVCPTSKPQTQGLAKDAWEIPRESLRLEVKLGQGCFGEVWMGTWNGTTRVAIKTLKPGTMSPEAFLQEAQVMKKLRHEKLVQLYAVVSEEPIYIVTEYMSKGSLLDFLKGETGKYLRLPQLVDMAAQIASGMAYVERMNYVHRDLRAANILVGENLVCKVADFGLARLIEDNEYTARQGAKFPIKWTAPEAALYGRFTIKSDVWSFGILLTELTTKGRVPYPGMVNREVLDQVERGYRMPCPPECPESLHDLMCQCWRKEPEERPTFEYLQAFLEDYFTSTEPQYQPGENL
Glycogen synthase kinase-3 beta, sequence (P49841 whole entry): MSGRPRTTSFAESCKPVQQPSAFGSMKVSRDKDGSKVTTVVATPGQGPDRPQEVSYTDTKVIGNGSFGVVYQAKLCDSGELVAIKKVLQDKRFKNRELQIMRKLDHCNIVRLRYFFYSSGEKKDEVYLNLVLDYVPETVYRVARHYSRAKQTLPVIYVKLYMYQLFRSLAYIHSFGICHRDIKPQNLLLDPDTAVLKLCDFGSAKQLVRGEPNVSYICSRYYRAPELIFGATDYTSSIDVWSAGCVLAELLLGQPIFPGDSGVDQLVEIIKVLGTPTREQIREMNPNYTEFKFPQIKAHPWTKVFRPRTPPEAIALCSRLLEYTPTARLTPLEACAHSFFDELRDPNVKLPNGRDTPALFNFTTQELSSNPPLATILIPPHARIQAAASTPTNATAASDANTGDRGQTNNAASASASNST
Vascular endothelial growth factor receptor 2, sequence (P35968 whole entry): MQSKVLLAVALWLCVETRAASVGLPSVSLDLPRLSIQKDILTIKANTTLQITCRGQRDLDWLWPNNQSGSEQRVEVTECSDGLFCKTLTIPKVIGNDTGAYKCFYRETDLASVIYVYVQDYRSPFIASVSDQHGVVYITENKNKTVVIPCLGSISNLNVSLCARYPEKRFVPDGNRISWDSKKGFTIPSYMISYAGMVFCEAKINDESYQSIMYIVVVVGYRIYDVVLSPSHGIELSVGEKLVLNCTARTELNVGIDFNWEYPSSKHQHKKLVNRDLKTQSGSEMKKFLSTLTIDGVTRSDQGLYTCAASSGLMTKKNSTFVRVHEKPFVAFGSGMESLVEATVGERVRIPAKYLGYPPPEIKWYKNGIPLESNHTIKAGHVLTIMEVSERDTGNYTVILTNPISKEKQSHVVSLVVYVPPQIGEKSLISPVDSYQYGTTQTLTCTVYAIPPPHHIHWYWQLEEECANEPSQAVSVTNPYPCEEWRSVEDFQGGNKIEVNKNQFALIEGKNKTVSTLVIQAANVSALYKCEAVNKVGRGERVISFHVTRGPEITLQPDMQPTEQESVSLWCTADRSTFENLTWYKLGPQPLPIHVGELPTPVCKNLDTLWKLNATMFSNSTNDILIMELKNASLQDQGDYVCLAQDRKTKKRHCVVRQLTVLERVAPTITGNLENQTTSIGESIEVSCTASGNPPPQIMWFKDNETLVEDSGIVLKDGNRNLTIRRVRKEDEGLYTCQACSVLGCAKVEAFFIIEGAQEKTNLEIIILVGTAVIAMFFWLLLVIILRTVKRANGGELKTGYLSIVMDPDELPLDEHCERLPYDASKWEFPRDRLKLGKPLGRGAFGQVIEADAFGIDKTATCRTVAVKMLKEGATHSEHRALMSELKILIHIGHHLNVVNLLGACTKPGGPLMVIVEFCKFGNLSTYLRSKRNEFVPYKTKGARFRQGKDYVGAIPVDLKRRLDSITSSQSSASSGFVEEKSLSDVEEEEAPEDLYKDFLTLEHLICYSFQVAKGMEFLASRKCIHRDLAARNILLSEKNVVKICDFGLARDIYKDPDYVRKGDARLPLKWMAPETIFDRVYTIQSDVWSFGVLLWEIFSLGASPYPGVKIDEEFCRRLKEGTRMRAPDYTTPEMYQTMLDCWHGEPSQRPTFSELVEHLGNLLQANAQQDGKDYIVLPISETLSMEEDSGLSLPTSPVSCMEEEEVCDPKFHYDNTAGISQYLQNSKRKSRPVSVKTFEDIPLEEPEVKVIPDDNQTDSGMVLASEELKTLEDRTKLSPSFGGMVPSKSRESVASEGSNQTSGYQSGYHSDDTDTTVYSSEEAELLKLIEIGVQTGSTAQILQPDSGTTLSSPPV
Serine/threonine-protein kinase Chk1, sequence (O14757 whole entry): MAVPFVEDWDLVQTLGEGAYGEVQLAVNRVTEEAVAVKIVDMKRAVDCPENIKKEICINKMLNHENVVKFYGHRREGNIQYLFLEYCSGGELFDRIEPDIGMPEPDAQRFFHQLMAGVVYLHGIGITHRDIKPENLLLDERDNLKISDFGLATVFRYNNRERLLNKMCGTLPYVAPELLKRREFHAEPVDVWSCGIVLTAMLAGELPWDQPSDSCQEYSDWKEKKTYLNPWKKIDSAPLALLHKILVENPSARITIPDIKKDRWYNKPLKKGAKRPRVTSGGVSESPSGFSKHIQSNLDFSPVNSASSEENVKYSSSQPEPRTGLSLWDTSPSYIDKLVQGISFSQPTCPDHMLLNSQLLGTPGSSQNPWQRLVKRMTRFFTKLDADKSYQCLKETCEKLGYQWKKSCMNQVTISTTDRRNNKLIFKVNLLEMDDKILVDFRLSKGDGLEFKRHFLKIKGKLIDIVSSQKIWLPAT
Receptor-type tyrosine-protein kinase FLT3, sequence (P36888 whole entry): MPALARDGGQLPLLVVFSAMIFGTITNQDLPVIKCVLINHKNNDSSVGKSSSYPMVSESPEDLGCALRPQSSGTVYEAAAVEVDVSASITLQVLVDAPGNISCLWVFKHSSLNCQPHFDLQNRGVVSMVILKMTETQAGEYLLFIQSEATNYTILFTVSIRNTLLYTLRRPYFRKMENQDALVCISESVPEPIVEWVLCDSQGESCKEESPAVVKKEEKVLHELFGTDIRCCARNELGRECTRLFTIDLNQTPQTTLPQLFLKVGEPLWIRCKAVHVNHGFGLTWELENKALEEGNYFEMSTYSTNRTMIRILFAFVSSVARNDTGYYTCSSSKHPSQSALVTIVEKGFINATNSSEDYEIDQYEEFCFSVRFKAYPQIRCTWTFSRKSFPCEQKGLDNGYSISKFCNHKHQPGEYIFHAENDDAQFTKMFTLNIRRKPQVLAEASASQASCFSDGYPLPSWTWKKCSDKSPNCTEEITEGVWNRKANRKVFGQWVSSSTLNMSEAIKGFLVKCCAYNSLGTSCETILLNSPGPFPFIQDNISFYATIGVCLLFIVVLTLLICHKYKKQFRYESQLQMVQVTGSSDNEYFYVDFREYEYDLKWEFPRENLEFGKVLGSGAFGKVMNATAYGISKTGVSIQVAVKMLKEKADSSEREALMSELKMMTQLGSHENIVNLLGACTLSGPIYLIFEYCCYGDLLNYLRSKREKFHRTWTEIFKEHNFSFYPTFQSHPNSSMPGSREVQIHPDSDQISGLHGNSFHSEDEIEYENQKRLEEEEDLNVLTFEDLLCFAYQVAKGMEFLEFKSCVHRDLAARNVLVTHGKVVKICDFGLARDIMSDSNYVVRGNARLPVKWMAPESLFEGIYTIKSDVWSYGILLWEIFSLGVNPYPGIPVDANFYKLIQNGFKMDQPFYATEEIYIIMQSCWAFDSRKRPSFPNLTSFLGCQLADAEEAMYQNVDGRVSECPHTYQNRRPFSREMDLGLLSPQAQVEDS

Row | SMILES | IC50 [1] [nM] | IC50 [2] [nM] | IC50 [5] [nM] | IC50 [6] [nM] | other results
1 | c1ccc2c3c([nH]c2c1)-c1n[nH]cc1CC3 | 300 |  |  |  | 
2 | Cc1[nH]nc2c1Cc1c-2[nH]c2ccccc12 | 870 | 880 | > 20000 | > 20000 | 
3 | OCc1[nH]nc2c1CCc1c-2[nH]c2ccccc12 | 340 |  |  |  | 
4 | CCOC(=O)c1[nH]nc2c1CCc1c-2[nH]c2ccccc12 | 5700 |  |  |  | 
5 | Cc1cc(Nc2cc(N3CCN(C)CC3)nc(Sc3ccc(NC(=O)C4CC4)cc3)n2)n[nH]1 [TOZASERTIB] |  |  | 150 | 48 | IC50 [7]: 53 nM
6 | Cc1cc(-c2cc3ccccc3[nH]2)n[nH]1 | 1100 | 510 |  |  | 
7 | CCN1C(=O)C(C)(C)c2cc3[nH]c4c(c3cc21)CCCc1c-4n[nH]c1C |  | 5 |  |  | IC50 [8]: 85 nM; IC50 [9]: 160 nM; IC50 [10]: 100 nM; IC50 [11]: 310 nM; IC50 [12]: 15000 nM; IC50 [13]: 2 nM; IC50 [14]: 7700 nM; IC50 [15]: 12 nM; IC50 [16]: 250 nM; Activity [17]: Toxic; Activity [18]: Toxic; clearance [19]: 25 mL/min/kg; F [20]: 178%; clearance [21]: 22 mL/min/kg; bioavailability [22]: 97%; bioavailability [23]: 56%; clearance [24]: 34 mL/min/kg; Activity [25]: Toxic

Continued, in another order:

Row | IC50 [1] [nM] | IC50 [2] [nM] | IC50 [5] [nM] | IC50 [6] [nM] | SMILES | other results
8 | 180 | 150 |  |  | Cc1cc(-c2nc3cc4c(cc3[nH]2)NC(=O)C4(C)C)n[nH]1 | Cmax [3]: 0.88 µM; AUC(0-t) [4]: 1.5 µM·h
9 | 110 |  |  |  | c1ccc2c3c([nH]c2c1)-c1n[nH]c(C2CC2)c1CC3 | 
10 | 2 |  | 30 | 100 | Cc1[nH]nc2c1CCCc1c-2[nH]c2cc3c(cc12)NC(=O)C3(C)C | 
11 | 69 | 130 |  |  | CCN1C(=O)C(C)(C)c2cc3nc(-c4cc(C)[nH]n4)[nH]c3cc21 | Cmax [3]: 51 µM; AUC(0-t) [4]: 180 µM·h
12 | 51 | 220 | > 20000 | 4500 | Cc1[nH]nc2c1CCc1c-2[nH]c2ccccc12 | 
13 | 72 | 86 | 2600 | 1500 | Cc1[nH]nc2c1CCCc1c-2[nH]c2cc3c(cc12)C(C)(C)C(=O)N3 | 
14 | 42 | 22 | 2600 | 670 | Cc1[nH]nc2c1CCCC1c3ccccc3NC21 (stereo not given) | 
